A selection: hits, their analogues and other compounds. The true share with any hit is near 4%.
Mdm2-MdmX inh = inhibitors of human Mdm2-MdmX association, primary screen, cell-based, luminescence, split luciferase, SaOS-2, uHTS | SaOS-2 split-luciferase Mdm2/MdmX complementation | inhibition, % at 8 µM | actives 3% (n = 330,000) | AID 485346, 2010;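 active = inhibition of at least 50% at 8 µM in the primary screen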
Target sequence (O15151 whole entry, looked up): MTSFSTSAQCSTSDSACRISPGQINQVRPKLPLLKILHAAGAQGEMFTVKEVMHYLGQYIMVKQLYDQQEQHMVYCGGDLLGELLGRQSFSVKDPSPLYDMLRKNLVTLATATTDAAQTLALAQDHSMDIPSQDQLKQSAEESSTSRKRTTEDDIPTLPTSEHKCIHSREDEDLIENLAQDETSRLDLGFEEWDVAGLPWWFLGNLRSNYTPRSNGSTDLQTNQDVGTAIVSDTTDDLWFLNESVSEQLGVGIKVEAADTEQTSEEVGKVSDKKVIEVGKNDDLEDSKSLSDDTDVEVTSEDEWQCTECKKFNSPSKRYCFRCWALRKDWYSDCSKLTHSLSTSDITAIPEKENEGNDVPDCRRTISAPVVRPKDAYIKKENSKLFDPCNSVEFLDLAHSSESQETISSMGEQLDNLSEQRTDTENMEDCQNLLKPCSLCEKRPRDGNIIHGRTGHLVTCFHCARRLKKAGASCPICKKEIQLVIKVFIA
Target sequence (Q00987 whole entry, looked up): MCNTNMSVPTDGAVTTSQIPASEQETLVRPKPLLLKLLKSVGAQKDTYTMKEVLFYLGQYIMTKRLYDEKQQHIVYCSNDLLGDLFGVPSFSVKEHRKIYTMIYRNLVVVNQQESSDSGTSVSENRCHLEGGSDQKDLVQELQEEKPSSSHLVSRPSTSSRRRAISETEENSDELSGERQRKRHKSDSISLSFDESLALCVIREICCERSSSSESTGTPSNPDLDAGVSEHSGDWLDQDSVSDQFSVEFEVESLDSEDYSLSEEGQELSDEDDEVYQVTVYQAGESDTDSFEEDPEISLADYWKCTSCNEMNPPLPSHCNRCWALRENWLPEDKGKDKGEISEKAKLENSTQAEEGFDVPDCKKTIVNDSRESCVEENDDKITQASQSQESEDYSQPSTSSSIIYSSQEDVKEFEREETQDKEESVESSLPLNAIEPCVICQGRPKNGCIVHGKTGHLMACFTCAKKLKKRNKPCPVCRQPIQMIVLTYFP
CHOP UPR activ = activators of apoptotic CHOP UPR arm, primary screen, cell-based, CHO-CHOP luciferase reporter, luminescence, uHTS | actives 0.34% (n = 330,000) | AID 449763, 2010 | UPR activation; percent of tunicamycin response over DMSO baseline | activation, % at 10 µM;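 active = at 10 µM dose, activation of 40% or more, normalized to positive control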;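 note: 100% = tunicamycin at 10 µg/mL and 0% = DMSO alone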
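Test system: CHO CHOP reporter cells. Input: 500 CHO-CHOP cells per well. Medium: F12 with 10% FBS. Technique: luciferase luminescence. Measure: percent activation relative to tunicamycin control. Dosing: 10 µM compound, 0.5% DMSO. Timing: 16-18 h cell attachment, then 6 h compound exposure, 37 °C.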
Granule exo inh = LAMP-1 surface exposure blockers, TALL-104 cells – cell-based, flow cytometry, MLPCN library, primary screen; AID 651702, 2012; actives 0.66% (n = 360,000); TALL-104 LAMP-1 surface exposure; cells stimulated with thapsigargin and PMA; inhibition, % at 10 µM;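 active = inhibition above about 55%, limit read from the data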
UPR XBP1 act = activators of adaptive XBP1 UPR arm, primary screen, cell-based, CHO-XBP1 luciferase reporter, luminescence, uHTS; IRE1-XBP1 UPR activation; percent of tunicamycin response, DMSO as zero; AID 463104, 2010; activation, % at 20 µM; actives 0.33% (n = 330,000);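 active = versus positive control, 20 µM dose yields 30% or more activation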;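 note: 100% = tunicamycin at 10 µg/mL and 0% = DMSO only wells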
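Material: IRE1-XBP1 luciferase reporter CHO line / Quantity: one thousand reporter cells per well / Buffer or medium: F12 with 10% serum / Compound: 20 µM single concentration, DMSO 1% / Times: 6 h treatment, 37 °C / Detection: Steady-Glo luciferase glow luminescence, 10 min after reagent addition / Benchmarks: tunicamycin high, DMSO low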
ABHD5-PLIN5 inh = ABHD5-PLIN5 interaction inhibitors, primary screen, cell lysate, split luciferase complementation, luminescence. Perilipin-5 (Homo sapiens) + 1-acylglycerol-3-phosphate O-acyltransferase ABHD5 (Homo …. actives 0.78% (n = 360,000). inhibition, % at 4 µM. Split G. princeps luciferase complementation, 4 h. AID 602281, 2012;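 active = inhibition above the mean inhibition across every tested compound plus 3 SD, cut at about 22% in these data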;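 note: 0% = DMSO only wells and the 100% control is not disclosed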
Granule exo CP1 = inhibitors of lytic granule exocytosis, confirmation, TALL-104 cells, flow cytometry, Cherry Pick01; shares compounds with Granule exo inh; LAMP-1 externalization; stimulated with PMA plus thapsigargin; inhibition, % at 10 µM; actives 11% (n = 1,500); in the data active = inhibition above about 60%;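 note: 0% = stimulated vehicle wells and 100% = unstimulated wells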
* hit, by the source's call; nt = not tested or not shown.

SMILES | Mdm2-MdmX inh | CHOP UPR activ | Granule exo inh | UPR XBP1 act | ABHD5-PLIN5 inh | Granule exo CP1
Cc1c([C@@H]2C[C@H]3CN(Cc4cccc(Cl)c4)C(=O)[C@]34CCCN24)cnn1C | 24 | -2 | 78* | 0 | 4 | -3
COc1ccc(NC(=O)CN(c2ccc(OC)c(Cl)c2)S(=O)(=O)c2ccccc2)cc1 | -5 | 1 | 56* | -3 | -1 | -3
CCCCCc1c(-c2ccc(OC)cc2)ncn1CCc1ccccc1OC | nt | nt | 68* | nt | 0 | 17
COc1cccc(/C=C/C(=O)OCC(=O)NCCNC(=O)COC(=O)/C=C/c2cccc(OC)c2)c1 | 13 | -2 | 26 | -3 | -8 | nt
CSc1scc2c1-c1nc(SCC(=O)C(C)(C)C)ncc1CC2 | 25 | -1 | 74* | 4 | -3 | -11
O=C(Nc1ccccc1-c1nnc(SCc2ccccc2)o1)c1ccccc1 | -5 | 0 | 67* | 1 | 0 | -10
Cc1cc2oc(=O)cc(CN(C)Cc3ccccc3)c2cc1C(C)C | 6 | -2 | 69* | -3 | -6 | 4
Cc1ccc(Sc2ccc(N)cn2)cc1 | -6 | 0 | -4 | 2 | 4 | nt
CCn1nc(C)cc1C(=O)NC1CCCc2c1cnn2-c1ccc(C)c(C)c1 (configuration not stated) | 45 | 0 | 60* | -2 | 0 | -12
O=C(NC1CCCCC1)C(c1ccncc1)n1c(=O)c(-c2ccccc2)nc2ccccc21 (configuration not stated) | nt | nt | -5 | nt | 0 | nt
CC(=O)N(CCC(Cc1ccccc1)c1ccc2c(c1)OCO2)Cc1ccc(Cl)cc1 (configuration not stated) | 26 | 2 | 90* | 2 | 1 | 19
CCCOc1ccc(-c2nc(N3CCN(C)CC3)c3ccccc3n2)cc1 | -59 | 14 | 53 | 1 | 15 | nt
O=C(Nc1nc2ccccc2s1)Nc1ccc([N+](=O)[O-])cc1Cl | 42 | 0 | nt | 1 | nt | nt
CCOC(=O)c1c(CSc2ccccc2)n(C)c2ccc(O)c(CN3CCN(C)CC3)c12 | -13 | -1 | 59* | 1 | 7 | -3
CN(Cc1nc(-c2cnccn2)no1)Cc1n[nH]c2c1CCCC2 | nt | nt | -2 | nt | 14 | nt
Cc1cc(Nc2cccc(Cl)c2)nc(-c2ccccc2O)n1 | -5 | 2 | 56* | -4 | 11 | -4
CC(=O)Nc1cc2ccccc2oc1=O | 14 | 0 | -1 | -1 | -6 | nt
CCCS(=O)(=O)Nc1ccc(Nc2c3ccccc3nc3ccccc23)c(OC)c1 | nt | nt | 78* | nt | 1 | 89*
COc1ccc(C(=O)Nc2ccccc2C(N)=O)cc1 | -78 | 2 | 3 | 2 | 1 | nt
CC1(C)Cc2c(C#N)c(N3CCOCC3)nc(-c3ccccc3)c2CO1 | -12 | -3 | -4 | -2 | -9 | nt
Cc1ccc(-c2csc3ncnc(SCC(N)=O)c23)cc1 | 27 | -1 | 3 | 4 | 3 | nt
O=C(Nc1ccc2c(c1)OCO2)C1CCCN(c2nc3ccccc3s2)C1 (configuration not stated) | 13 | 3 | 62* | 0 | -7 | -13
O=C1CCC[C@@H]2C[C@@]3(C[C@@H]4CCN1[C@H]24)Nc1cc(Cl)ccc1NC3=NC1CCCCC1 | nt | nt | 76* | nt | 5 | -12
CCOC(=O)N1CCN(C(=O)c2ccc3c(=O)n(-c4ccc(OC)cc4OC)c(=S)[nH]c3c2)CC1 | 10 | 1 | 5 | -3 | 4 | nt
CS(=O)(=O)N1CCc2cc(C(=O)Nc3cccc([N+](=O)[O-])c3)ccc21 | -9 | 5 | 2 | 0 | 3 | nt
SMILES | Mdm2-MdmX inh | CHOP UPR activ | Granule exo inh | UPR XBP1 act | ABHD5-PLIN5 inh | Granule exo CP1
COc1cc(OC)cc(-c2nnc(NC(=O)CCS(=O)(=O)c3ccccc3)o2)c1 | 43 | -3 | 2 | -1 | -2 | nt
O=C(Nc1ccccc1-c1nc2ccccc2s1)c1ccco1 | 28 | 1 | 71* | 0 | 5 | -2
COc1ccc(CCN(C)C(=O)c2cc(-c3ccccc3)nc3ccccc23)cc1OC | 12 | -2 | -1 | -4 | -4 | nt
COc1ccc(/C=N/NC(=O)c2cccc([N+](=O)[O-])c2)cc1OC | 16 | 2 | -1 | 3 | -3 | nt
c1ccc(-c2ccccc2-c2nc(-c3cccnc3)no2)cc1 | 19 | -2 | 93* | 2 | -3 | 18
COc1ccc(-c2cnc(N)nc2-c2ccc(OCc3ccccc3)cc2O)cc1 | 44 | 1 | 22 | 3 | -5 | nt
COc1ccc(CN2CCCC(CO)(Cc3ccc(F)cc3)C2)c(OC)c1OC (configuration not stated) | 27 | 0 | 61* | -1 | -5 | -15
O=C(O)COc1ccc(S(=O)(=O)NCCc2ccccc2)cc1 | 12 | -1 | -1 | 1 | 0 | nt
CN(C)C1=NC(=O)/C(=C/c2ccc(-c3ccc(S(N)(=O)=O)cc3)o2)S1 | 3 | 0 | nt | 0 | nt | nt
CC(=O)Nc1ccc(SC[C@H](CC(C)C)N2CCN(CCc3ccccc3)CCC2=O)cc1 | 17 | 0 | 66* | -4 | -7 | -3
COc1ccc(C(=O)Nc2ccc(Nc3ccccc3)cc2)cc1Br | 2 | -3 | 10 | -4 | -6 | nt
CC(Nc1nc(N2CCNCC2)nc2ccccc12)c1ccccc1 (configuration not stated) | 30 | 1 | 87* | -2 | 10 | 79*
COc1cc2c(cc1OC)C(C)N(CCN1C(=O)c3ccccc3C1=O)CC2 (configuration not stated) | 11 | 2 | 9 | -1 | -1 | nt
c1ccc(-c2cc3nc(NCC4CC4)nc(NCC4CCCCC4)c3s2)cc1 | nt | nt | 57* | nt | -5 | 32
CCOc1ccc(Cl)cc1CNCCCSc1nc(C)cc(C)n1 | 1 | 0 | 87* | -3 | 8 | -3
O=C(NCCCN1CCN(c2ccc(F)cc2)CC1)NC12CC3CC(CC(C3)C1)C2 | 46 | 1 | 56* | -3 | 12 | -4
Cc1ccc(NC(=O)Nc2nnc(CSCCOc3ccc(Cl)cc3)s2)cc1 | -28 | 1 | -10 | 0 | -4 | nt
CCCCCNC(=O)C(c1ccc(-c2ccccc2)cc1)n1c(=O)c(-c2ccccc2)nc2ccccc21 (configuration not stated) | nt | nt | 3 | nt | -3 | nt
O=S(=O)(CC(CN1CCCCC1)N1CCCCC1)c1ccc2ccccc2c1 (configuration not stated) | nt | nt | 68* | nt | 14 | 7

Compound activity from PubChem BioAssay.
